# In the library only some 2.2% were active in any assay of this set; here they are far more common.
# GSTO1 inh – counter-screen for RBBP9 inhibitors: inhibitors of human GSTO1; inhibition, % at 5.96 µM; recombinant GSTO1, activity-based probe fluorescence polarization; hit rate 1.1% among 300,000; P78417;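 active = inhibition above the campaign mean inhibition plus 3 SD, cut at about 35% in these data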;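 note: 0% = GSTO1-1 with DMSO and 100% = wells lacking GSTO1-1 enzyme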
# UBC13 inh – inhibitors of human UBC13 polyubiquitin chain formation; TR-FRET; inhibition, % at 20 µM; AID 485273; P61088; hit rate 0.47% among 330,000; in the data active = inhibition above about 45%, passing the limit was not always enough
# Apaf1 inhib – human Apaf-1 inhibition | O14727 | reconstituted apoptosome caspase-3 activity, DEVD-Rh110 fluorescence | inhibition, % at 20 µM | hit rate 0.71% among 330,000; active = inhibition of at least 40% at 20 µM;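 note: plate controls were DMSO wells for no effect and DEVD-CHO caspase inhibitor wells for full effect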
#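 System – cell-free apoptosome with Apaf-1, procaspase-3 and caspase-9 · Buffer or medium – pH 7.5 Hepes buffer with CHAPS, BSA, DTT · Also added – cytochrome c with DEVD-Rh110 · Times – 30 min compound preincubation, 50 min activation, room temperature · Technique – Rh110 fluorescence intensity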
# PAD4 FP inh – inhibitors of human PAD4. Q9UM07. recombinant PAD4, RCA probe fluorescence polarization. inhibition, % at 6.36 µM. hit rate 0.41% among 330,000. AID 485272;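 active = percent inhibition above a cutoff equal to the mean of all tested compounds plus 3 SD, cut at about 15% in these data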;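 note: 0% = PAD4 with RCA probe and DMSO and 100% = probe without PAD4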
# Rin1-Abl PPI inh – human Rin1-Abl interaction inhibition. P00519+Q13671. hit rate 0.4% among 360,000. inhibition, % at 7.35 µM. AID 588664. TR-FRET Rin1/Abl binding, biochemical; in the data active = inhibition above about 5%, passing the limit was not always enough
# Target sequence (P00519 whole entry, looked up): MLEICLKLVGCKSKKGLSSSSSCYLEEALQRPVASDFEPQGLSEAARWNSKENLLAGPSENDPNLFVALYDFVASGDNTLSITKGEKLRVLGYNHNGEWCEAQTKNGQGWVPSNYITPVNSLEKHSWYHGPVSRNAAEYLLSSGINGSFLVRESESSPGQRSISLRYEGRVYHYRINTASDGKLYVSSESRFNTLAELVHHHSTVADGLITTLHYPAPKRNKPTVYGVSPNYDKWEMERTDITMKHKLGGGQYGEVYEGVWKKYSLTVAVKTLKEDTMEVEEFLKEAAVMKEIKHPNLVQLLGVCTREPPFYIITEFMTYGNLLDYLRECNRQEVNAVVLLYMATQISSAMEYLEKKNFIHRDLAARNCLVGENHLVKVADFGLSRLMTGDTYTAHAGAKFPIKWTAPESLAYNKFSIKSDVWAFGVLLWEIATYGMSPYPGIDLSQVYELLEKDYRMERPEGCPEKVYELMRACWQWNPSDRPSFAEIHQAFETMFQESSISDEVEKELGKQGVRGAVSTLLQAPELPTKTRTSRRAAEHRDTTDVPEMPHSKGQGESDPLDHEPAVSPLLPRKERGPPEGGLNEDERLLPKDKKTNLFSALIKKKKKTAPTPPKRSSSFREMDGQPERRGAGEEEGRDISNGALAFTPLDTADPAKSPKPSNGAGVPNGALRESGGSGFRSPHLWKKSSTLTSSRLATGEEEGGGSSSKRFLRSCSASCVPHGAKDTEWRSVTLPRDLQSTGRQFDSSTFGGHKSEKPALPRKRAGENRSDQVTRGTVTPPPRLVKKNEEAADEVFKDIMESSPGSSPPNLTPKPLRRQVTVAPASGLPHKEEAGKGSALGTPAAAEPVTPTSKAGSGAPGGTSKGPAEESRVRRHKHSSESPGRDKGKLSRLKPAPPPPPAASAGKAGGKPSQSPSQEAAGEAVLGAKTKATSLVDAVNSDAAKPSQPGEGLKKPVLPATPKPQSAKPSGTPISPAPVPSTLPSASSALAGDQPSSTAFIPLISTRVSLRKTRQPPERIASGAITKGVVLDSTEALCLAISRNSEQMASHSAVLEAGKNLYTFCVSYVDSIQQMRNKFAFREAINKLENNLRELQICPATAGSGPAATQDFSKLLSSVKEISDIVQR
# Target sequence (Q13671 whole entry, looked up): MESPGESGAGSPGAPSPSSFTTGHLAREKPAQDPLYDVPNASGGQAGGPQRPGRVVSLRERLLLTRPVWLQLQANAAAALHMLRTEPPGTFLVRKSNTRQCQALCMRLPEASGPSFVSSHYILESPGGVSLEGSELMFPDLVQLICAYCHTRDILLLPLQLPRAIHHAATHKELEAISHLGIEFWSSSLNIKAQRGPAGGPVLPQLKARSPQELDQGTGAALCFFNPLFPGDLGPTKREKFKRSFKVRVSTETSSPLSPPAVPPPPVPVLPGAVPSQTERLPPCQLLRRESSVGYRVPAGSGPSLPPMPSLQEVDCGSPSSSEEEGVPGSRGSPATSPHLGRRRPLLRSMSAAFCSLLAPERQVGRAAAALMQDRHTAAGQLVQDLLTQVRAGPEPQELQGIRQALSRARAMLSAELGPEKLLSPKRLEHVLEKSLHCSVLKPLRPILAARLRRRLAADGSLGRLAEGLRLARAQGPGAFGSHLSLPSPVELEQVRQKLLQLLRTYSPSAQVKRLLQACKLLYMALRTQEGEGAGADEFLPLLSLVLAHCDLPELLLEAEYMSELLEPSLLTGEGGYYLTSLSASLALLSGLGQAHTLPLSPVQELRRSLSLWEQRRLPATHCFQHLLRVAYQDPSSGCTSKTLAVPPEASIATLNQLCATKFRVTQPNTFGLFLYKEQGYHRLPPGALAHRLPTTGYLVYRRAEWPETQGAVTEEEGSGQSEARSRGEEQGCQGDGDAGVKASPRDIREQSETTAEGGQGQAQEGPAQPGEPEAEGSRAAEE
# UBC9 SUMO inh – blocks human SUMOylation mediated by UBC9 | P63279 | HTRF SUMOylation assay, SAE1/SAE2 + UBC9, in vitro | inhibition, % at 35 µM | hit rate 0.36% among 290,000; in the data active = inhibition above about 50%, passing the limit was not always enough
# Casp3 UBC13 ctr – caspase-3 inhibition (UBC13 counter-screen) | shares compounds with UBC13 inh | Recombinant caspase-3, Caspase-Glo 3/7 luminescence, 60 min | inhibition, % at 20 µM | hit rate 4% among 1,400;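 active = mean inhibition across replicates above about 26%, limit read from the data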;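 note: plate controls were DMSO with caspase-3 for no effect and DMSO wells lacking enzyme for full effect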
# UBC13 conf – human UBC13 polyubiquitin inhibition, confirmed | shares compounds with UBC13 inh | inhibition, % at 10 µM | AID 488859 | hit rate 68% among 1,400 | UBC13 polyubiquitination, TR-FRET, biochemical; in the data active = inhibition above about 45%
# * = called active by the depositor; / = not tested or not shown.
SMILES,GSTO1 inh,UBC13 inh,Apaf1 inhib,PAD4 FP inh,Rin1-Abl PPI inh,UBC9 SUMO inh,Casp3 UBC13 ctr,UBC13 conf
CC(C)=CCc1c(-c2ccc(O)cc2O)oc2cc3c(c(O)c2c1=O)C=CC(C)(C)O3,-1,50*,-1,-7,/,/,0,2
COc1ccc(C)c2sc(N(CCCN(C)C)C(=O)c3ccc(S(=O)(=O)N4CCc5ccccc5C4)cc3)nc12,13,/,/,-3,-1,/,/,/
O=C(c1ccc(S(=O)(=O)N2CCCC2)cc1)N1CCC(CN2C(=O)c3cccc4cccc(c34)C2=O)CC1,-16,91*,9,-2,1,9,0,95*
O=C1c2cccc3cccc(c23)C(=O)N1Cc1cccnc1,-1,65*,-9,1,-5,12,0,83*
Cc1ccc(-c2cnc(C(O)c3ccc(Cl)c(Cl)c3)[nH]2)cc1 (configuration not stated),/,/,/,/,-1,/,/,/
Cn1cncc1C#Cc1c(-c2ccc(S(C)(=O)=O)cc2)sc2ccccc12,/,69*,24,-3,-2,/,-5,50*
CCOC(=O)C1=C(c2ccccc2)O/C(=C(\C(=O)OC)C(F)(F)F)S1,-8,51*,0,2,1,-40,1,44
COc1ccc(/C=C/C(=O)Oc2ccc(C)c(C)c2)cc1OC,-1,8,9,-1,0,-16,/,/
CCOC(=O)c1[nH]c2ccc(OC)cc2c1NC(=O)CN1CCN(c2ccccn2)CC1,20,2,6,4,/,0,/,/
N[C@@H](CO)c1cn([C@@H](Cc2cc3ccccc3[nH]2)C(=O)N2CCNCC2)nn1,4,101*,37,-1,3,12,-2,107*
COc1ccc2sc(-c3ccccc3OC)c(C#Cc3cncn3C)c2c1,/,51*,22,0,1,/,0,38
NC(=O)c1nsc(C(=O)N(c2cccc(F)c2)C(C(=O)NCC2CCCO2)c2c[nH]c3ccccc23)c1N (configuration not stated),-5,79*,16,0,1,-15,0,87*
O=C(c1ccccc1)N1CCN(C2CCCCC2)CC1,2,-5,0,-3,-4,14,/,/
O=C(Cc1ccc(F)cc1)Nc1cc(S(=O)(=O)N2CCOCC2)ccc1N1CCCCC1,/,/,/,/,-3,/,/,/
O=C(NC(=S)Nc1ccc(N2CCN(C(=O)c3ccccc3)CC2)cc1)c1cccs1,3,48*,11,-1,1,7,0,56*
CCN1C(N(C)CCc2c[nH]c3ccccc23)=N[C@@H](c2cccc(C(F)(F)F)c2)C(C(=O)OC)=C1C,/,60*,55*,0,-3,/,-1,49*
CCOC(=O)N1CCC(NC(=O)c2cc(C)c3c(C)nn(-c4ccccc4)c3n2)CC1,-1,45*,-4,-4,3,3,-3,23
C[N+]1(CN2C(=O)C3C4C=CC(C4)C3C2=O)CCCCC1 (configuration not stated),13,-2,-6,-3,1,19,/,/
Nc1ccn(C2CCCCO2)c(=O)n1 (configuration not stated),/,/,/,/,-2,/,/,/
Cc1ccccc1N/C(SCc1ccc(Cl)cc1)=C(/C#N)C(=O)NCc1ccco1,2,-1,17,-2,4,1,/,/
N#Cc1ccccc1NC(=O)CSc1ccc([N+](=O)[O-])cn1,7,-8,-11,2,0,5,/,/
O=C(NNC(=O)c1cccnc1)NC1CCCCC1,3,2,-12,-2,1,2,/,/
Cc1ccc(CNC(=O)c2cc3c(=O)n4ccccc4nc3n(Cc3ccco3)c2=N)cc1,3,-4,14,-3,0,20,/,/
COc1ccc(OC)c2sc(N(CCCN(C)C)C(=O)c3ccc(S(=O)(=O)N4CCc5ccccc5C4)cc3)nc12,-4,100*,55*,0,/,/,-2,118*
CCN1CCN(Cc2ccc(NC(=O)c3cc(NC(=O)c4cncc(-c5ccc(C#N)cc5)c4)cc(OC)c3)cc2C(F)(F)F)CC1,-37,118*,54*,-16,-5,-28,0,126*
SMILES,GSTO1 inh,UBC13 inh,Apaf1 inhib,PAD4 FP inh,Rin1-Abl PPI inh,UBC9 SUMO inh,Casp3 UBC13 ctr,UBC13 conf
O=C(Cc1ccc(NC(=O)C2CCCN(C(=O)c3ccccc3)C2)cc1)Nc1ccc(C(=O)N2CCOCC2)cc1 (configuration not stated),/,/,/,/,-1,/,/,/
O/N=C/c1cn(-c2ccccc2)nc1-c1ccc2c(c1)OCCO2,0,46*,15,2,-4,-20,-2,48*
NC(=O)c1cc([N+](=O)[O-])ccc1NCc1cccc(N)c1,-2,-11,3,2,-5,/,/,/
CCOc1ccc(NC(=O)C(CC)n2nc(C)c3c(C)n(-c4ccccc4)nc3c2=O)cc1 (configuration not stated),6,-1,2,-1,3,0,/,/
CCNC(=O)C1CCCN(Cc2ccc3ccccc3c2Br)CC1 (configuration not stated),/,/,/,/,-3,/,/,/
Cc1cccc(N(C(=O)c2csnn2)C(C(=O)NCc2ccccc2)c2cccs2)c1 (configuration not stated),-4,-2,6,-1,2,8,/,/
CN(C)CCCN(C(=O)c1ccc(S(=O)(=O)N(C)Cc2ccccc2)cc1)c1nc2cc3c(cc2s1)OCO3,-5,90*,25,-2,0,3,0,108*
O=C(/C=C/c1cc(Br)ccc1F)OCC(=O)N1CCCC1,/,-11,7,3,-1,/,/,/
COCCS(=O)(=O)N(Cc1ccccc1)[C@H](C(=O)OC)C(C)C,/,/,6,-1,-2,/,/,/
CCOC(=O)N1CCc2c(sc(NC(=O)CN(CC)CC)c2C#N)C1,-3,78*,-14,-3,-4,-3,-2,95*
Cc1ccccc1C(=O)NCC(=O)NNC(=S)NC(=O)c1ccccc1,1,80*,3,-3,-1,-23,1,82*
COc1cc2nc(N(CCCN(C)C)C(=O)c3ccc(S(=O)(=O)N4CCc5ccccc5C4)cc3)sc2cc1OC,3,71*,30,-4,2,/,-1,105*
CCCCN(C(=O)c1ccco1)c1nnc(-c2cc(OC)c(OC)c(OC)c2)s1,7,50*,3,1,3,-2,2,38
COc1cccc(CNc2nc(-c3cccnc3)nc3ccccc23)c1,-13,53*,-10,-6,-2,-23,3,42
OCC1OC(n2cnc3c(/C=C(\O)c4ccccc4)ncnc32)C(O)C1O (configuration not stated),/,/,/,/,0,/,/,/
COc1ccc(-c2sc3ccccc3c2C#Cc2cncn2C)cc1,/,59*,31,1,3,/,-1,44
Cc1cc(C)c(OCC(=O)Nc2nnc(C3CC3)s2)c(C)c1,/,-9,10,/,-2,/,/,/
CCOC(=O)c1c(C)n(-c2ccc(C)cc2)c2ccc(OCC(O)CNCCCO)cc12 (configuration not stated),-3,62*,14,-1,3,-13,0,64*

# Assay outcomes from PubChem.
